Assay results collected from several papers.
Lines come from different studies, so protocols differ.
Read-out: cell growth or viability

| SMILES | cell line | assay | setting | IC50 |
| --- | --- | --- | --- | --- |
| Nc1nc2sc(CCCCCCCc3ccc(C(=O)N[C@@H](CCC(=O)O)C(=O)O)cc3)cc2c(=O)[nH]1 | R2/PCFT4 |  | 96 h, pH 7.2 | > 1000 nM |
| C=CCNC1=C2C[C@@H](C)C[C@H](OC)[C@H](O)[C@@H](C)/C=C(\C)[C@H](OC(N)=O)[C@@H](OC)/C=C\C=C(/C)C(=O)NC(=CC1=O)C2=O | HUVEC | MTT |  | 1200 nM |
| COc1cc(Nc2nccc(-c3cnn4nc(OC)ccc34)n2)cc(C(F)(F)F)c1 | NCI-H1048 | ATP luminescence |  | 380 nM |
| Cn1cc(-c2ccc3c(c2)ncn3-c2ccc(CC(=O)Nc3cc(C(C)(C)C)on3)cc2)cn1 | NIH3T3 |  |  | 34.4 nM |
| COc1cc(/C=C/C(=O)CC(=O)/C=C/c2ccc(O)c(OC)c2)ccc1O | HUVEC | MTT | 48 h | 10.3 µg/mL |
| CC(C)C[C@H](NC(=O)[C@H](Cc1ccccc1)NC(=O)c1cnccn1)B(O)O | NCI-H2286 | ATP luminescence |  | 6.6 nM |
| Nc1nc2sc(CCc3ccc(C(=O)N[C@@H](CCC(=O)O)C(=O)O)cc3)cc2c(=O)[nH]1 | R2/PCFT4 |  | 96 h, pH 7.2 | > 1000 nM |
| Cc1ccc(-c2ccc(O)cc2)c(C(=C2C=CC(=O)C=C2)c2ccc(O)cc2)c1C#Cc1ccc(O)cc1 | HUVEC | MTT | 48 h | > 50000 nM |
| COc1cc(-c2ncn(/C=C\C(=O)OC(C)C)n2)cc(C(F)(F)F)c1 | MEG-01 |  | 72 h | 83 nM |
| Nc1nc2sc(CCCCCc3ccc(C(=O)N[C@@H](CCC(=O)O)C(=O)O)cc3)cc2c(=O)[nH]1 | R2/PCFT4 |  | 96 h, pH 7.2 | > 1000 nM |
| COc1cc2ncnc(Nc3ccc(F)c(Cl)c3)c2cc1NC(=O)N/N=C/c1cccn1CCN1CCN(C)CC1 | PC-3 | MTT | 72 h | 2080 nM |
| CCCON(Cc1ccc(C(=O)NO)cc1)C(=O)Nc1ccccc1 | HAL-01 | ATP luminescence | 72 h | 6650 nM |
| COC1=C2C[C@@H](C)C[C@H](OC)[C@H](O)[C@@H](C)/C=C(\C)[C@H](OC(N)=O)[C@@H](OC)/C=C\C=C(/C)C(=O)NC(=CC1=O)C2=O | HUVEC | MTT |  | 41 nM |
| COc1cc2ncnc(Nc3ccc(F)c(Cl)c3)c2cc1NC(=O)N/N=C/CN1CCCC1 | PC-3 | MTT | 72 h | 2550 nM |
| O=C(Nc1cccc2cccnc12)c1cnccn1 | HFF-1 | MTT |  | > 30000 nM |
| CCCON(Cc1ccc(C(=O)NO)cc1)C(=O)Nc1ccc(N(C)C)cc1 | HAL-01 | ATP luminescence | 72 h | 13800 nM |
